ARFGAP1 inh = inhibitors of rat ARFGAP1; Q62848; AID 651572; inhibition, % at 16.5 µM; Arfgap1-stimulated ARF1 GTP hydrolysis, GDP FP detection; 0.26% of 360,000 active;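 active means inhibition above a per-plate limit, mean inhibition of low control wells plus 3 SD, cut at about 25% in these data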;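 further: 0% = DMSO wells with enzyme and 100% = wells lacking Arfgap1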
Target sequence (Q62848 1-136 limits assumed): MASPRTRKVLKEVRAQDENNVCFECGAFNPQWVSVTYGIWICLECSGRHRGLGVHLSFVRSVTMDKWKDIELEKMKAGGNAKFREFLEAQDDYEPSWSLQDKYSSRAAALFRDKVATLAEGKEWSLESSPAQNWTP
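Material – truncated rat Arfgap1 GAP domain · Buffer or medium – HEPES-based buffer, pH 7.5 · Reagent – human ARF1(Δ1-17)-GTP substrate · Dosing – 16.5 µM single point, 1.26% DMSO · Schedule – GTP hydrolysis reaction 2 h at 25 °C · Technique – GDP detection by fluorescence polarization · Benchmarks – No-Arfgap1 wells (100%) versus DMSO full-reaction wells (0%) · Repeats – single replicate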
rCAG binder = molecules binding r(CAG) RNA repeats; AID 651821; 1.3% of 370,000 active; inhibition, % at 3 µM; r(CAG) RNA repeat, TO-PRO-1 dye displacement fluorescence;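 active means inhibition above the plate cutoff, the mean of all test compounds on that plate plus 3 SD, cut at about 35% in these data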;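 further: 0% = DMSO alone and 100% = 100 µM mitoxantrone as full dye displacement; higher means more dye released from RNA so lower well fluorescence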
NadD inh = blocks S. aureus nicotinate mononucleotide adenylyltransferase. 0.78% of 360,000 active. AID 602399. purified NadD enzyme, colorimetric absorbance read-out. inhibition, % at 20 µM; in the data active means inhibition above about 26%
ASAP1 inh = ASAP1 ArfGAP inhibition; inhibition, % at 16.5 µM; Q9ULH1; 0.19% of 360,000 active; AID 624377; ASAP1-stimulated ARF1 GTP hydrolysis, GDP FP detection; in the data active means inhibition above about 25%;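 further: 0% = vehicle with enzyme and substrate and 100% = no enzyme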
NadD inh conf = NadD (S. aureus) inhibition, single concentration confirmation; shares compounds with NadD inh; inhibition, % at 20 µM; AID 624309; 13% of 2,000 active; purified S. aureus NadD, colorimetric enzyme assay; in the data active means inhibition mostly above about 42%, no sharp cut-off; inactive means mostly below about 42%
ASAP1 inh confirm = confirmation of human ASAP1 inhibitors; 37% of 620 active; inhibition, % at 16.5 µM; ASAP1-stimulated Arf1 GTPase, GDP fluorescence polarization; shares compounds with ASAP1 inh;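 active means mean inhibition over triplicates exceeds the hit threshold derived for the earlier primary screening run, cut at about 25% in these data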
ARFGAP1 confirm = rat ARFGAP1 inhibition, confirmed; 30% of 890 active; inhibition, % at 16.5 µM; AID 651608; ARFGAP1-stimulated ARF1 GTP hydrolysis, GDP tracer FP; shares compounds with ARFGAP1 inh;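 active means average inhibition over triplicates above the hit cutoff set in the earlier primary screen, cut at about 25% in these data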;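 further: 0% = Arfgap1 plus ARF1-GTP with DMSO and 100% = wells lacking Arfgap1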
* marks the source's active call; other numbers are inactive results; · = not tested or not shown. This is a sample that favours compounds with a hit; in the whole collection about 2.2% have one here.

SMILES	ARFGAP1 inh	rCAG binder	NadD inh	ASAP1 inh	NadD inh conf	ASAP1 inh confirm	ARFGAP1 confirm
COc1cccc(/C=C2/Sc3ccc(C(=O)NCCN4CCCCCC4)cc3NC2=O)c1	29.0*	19.0	41.9*	31.1*	-2.5	35.8*	37.2*
O=C(NC(=S)Nc1cc(-c2nc3ccccc3[nH]2)ccc1Cl)c1ccc2c(c1)OCO2	-12.2	12.2	30.0*	-5.9	47.2*	·	·
CCOc1ccc(C(=O)Nc2cccc(-c3cc4ccccc4oc3=O)c2)cc1[N+](=O)[O-]	42.4*	6.5	36.5*	25.9*	-3.7	36.8*	46.4*
COc1ccc(NC(=O)N(C)[C@H]2C[C@H]3c4[nH]c5c(-c6ccccc6)cccc5c4CCN3C(=O)[C@H]2[C@H](C)O)cc1	5.3	7.3	·	4.0	·	·	·
O=C(Nc1nnc(-c2ccc3c(c2)OCCO3)o1)c1ccc(Cc2ccccc2)cc1	92.5*	6.8	48.3*	133.0*	7.9	138.8*	155.3*
Cc1nc2ccc(NC(=O)c3ccc(Cl)c(NC(=O)c4cccs4)c3)cc2s1	25.5*	14.4	28.1*	18.6	14.2	·	14.2
O=C(c1cc(F)ccc1F)N1CCC(Oc2cccnc2)CC1	·	0.6	·	·	·	·	·
Cc1ccc(NC(=S)NNC(=O)CSc2nnc(-c3ccc(C)cc3)n2C2CCCCC2)cc1	·	34.1	·	·	·	·	·
O=S(=O)(c1ccc(Cl)cc1)N1CCN(c2nc(-c3cccs3)nc3ccccc23)CC1	-2.0	1.8	29.5*	5.2	27.5	·	·
O=c1c2ccccc2sn1-c1ccc(S(=O)(=O)N2CCCCC2)cc1	7.4	4.4	31.3*	25.3*	11.6	8.4	·
CCOc1ccc(C(=O)Nc2cc(-c3nc4ccccc4[nH]3)ccc2Cl)cc1[N+](=O)[O-]	109.4*	24.4	33.6*	68.5*	13.4	123.2*	151.3*
COc1ccc(CN(C)S(=O)(=O)c2nnc(NC(=O)c3ccccc3)s2)cc1OC	1.9	10.4	-3.9	-1.2	·	·	·
CCC(C)C(=O)Nc1nc(C)c(-c2csc(Nc3cc(Cl)ccc3OC)n2)s1 (centres undefined)	30.6*	31.9	32.4*	9.9	13.1	·	10.0
Cc1ccc(S(=O)(=O)N/N=C/c2cc(Br)ccc2O)cc1	5.1	27.7	-5.7	1.6	·	·	·
O=C1CCCCC1(c1ccccc1)c1ccccc1	-5.7	-1.1	-5.6	-2.1	·	·	·
COc1cc(C#Cc2c(-c3cncn3C)n(C)c3ccc(-c4ccc5cc[nH]c5c4)cc23)cc(OC)c1	31.8*	21.3	39.4*	20.8	46.8	·	21.2
CN1C(=O)c2cc(NC(=O)C3CC3)ccc2OC[C@H]2O[C@@H](CC(=O)NC3CCC3)CC[C@@H]21	·	0.2	·	·	·	·	·
O=C(NCc1ccco1)C12CN(Cc3ccccc3)CC1C(c1cccc([N+](=O)[O-])c1)=NO2 (centres undefined)	0.3	6.6	36.4*	24.8*	11.6	7.9	·
O=C(/C=C/NNC(=O)c1cccc(Br)c1)c1cccc(Br)c1	3.2	11.1	29.8*	-3.5	23.7	·	·
CCOC(=O)C1C(=O)CC(C)(O)C(C(=O)OCC)C1c1ccc(F)cc1 (centres undefined)	0.2	-7.5	0.6	6.0	·	·	·
N/C(=N\N=C\c1ccnc2ccccc12)SC1CC(=O)N(c2ccc(Br)cc2)C1=O (centres undefined)	10.8	23.0	46.4*	60.9*	7.4	87.5*	·
COc1cccc(CC(=O)OCC(=O)NC(=O)c2ccc(OC(F)F)cc2)c1	-0.1	-4.9	-6.9	5.6	·	·	·
CCOc1ccc(CCN2C(=S)N([C@@H](Cc3ccc(O)cc3)CN3CCC[C@@H]3CN3C(=S)NC[C@@H]3Cc3ccc(O)cc3)C[C@@H]2Cc2ccc(O)cc2)cc1	25.8*	12.1	36.0*	12.5	22.8	·	10.1
CC(C)c1ccc(C(CC(=O)O)NC(=O)c2cccs2)cc1 (centres undefined)	-5.8	3.2	0.9	5.2	·	·	·
Cc1cccc(CN2CCN(Cc3ccco3)CC2)c1	-1.1	-0.1	-2.2	-3.4	·	·	·
COc1cccc(/C=N\N2CCN(c3ccc(C)cc3)CC2)c1O	·	1.3	·	·	·	·	·
CN(C)[C@H]1CCN([C@@H]2CS(=O)(=O)N[C@H]2COCc2ccccc2)C1	-9.7	3.5	-4.9	-15.3	·	·	·

Assay outcomes: PubChem BioAssay, several laboratories
